According to PMC9090800 (RSC Advances, 2018):
In brackets after ≈: the same amount, converted by molar mass.

Assays:
Format in all cases: cell-based
[1] = system: C. albicans (ATCC 90028); test: In vitro anticandidal activity, broth dilution; conditions: Candida albicans, ATCC90028, 24 h, read-out: IC50 ± S.D, C. albicans
Method in brief: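 Broth dilution followed the NCCLS protocol. Test compound in DMSO was diluted in PBS, then tested at 1000 to 7.8 μg mL−1 in SD broth with about 2.5 × 10^3 cells per mL in 96-well plates. Plates were shaken 24 h at 30 °C, 150 rpm, and read at OD580. IC50 was the concentration halving absorbance versus untreated cells, taken from a log10 concentration versus % inhibition plot. Triplicates were run on separate occasions, with fluconazole as positive control.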

[2] = system: human embryonic kidney (HEK-293) cells; test: Cytotoxicity by MTT assay; conditions: HEK-293, 100 μg mL^−1, 24 h
Method in brief: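 HEK-293 cells grown as monolayers in DMEM with 10% FBS, penicillin and streptomycin, 37 °C, 5% CO2, at most 30 passages. Seeded at about 8 × 10^3 cells per well, 24 h before dosing. Test compound (DMSO stock diluted in PBS) given at 10–200 μg mL−1 for 24 h at 37 °C. Serum-free medium, then MTT (5 mg mL−1 in PBS), 4 h. Formazan dissolved in DMSO, A570 read. Triplicate; viability relative to untreated cells.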

[3] = Hemolytic assay; conditions: human, human red blood cells (erythrocyte suspension in PBS)
Method in brief: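 Fresh human blood was collected in EDTA and spun 10 min at 2000 rpm. Erythrocytes were washed three times in PBS and made to a 10% (v/v) suspension, then diluted 1:10. Equal volumes of cells and test compound dilution series in PBS were incubated in triplicate for 1 h at 37 °C and re-centrifuged. Supernatant A450 was expressed relative to buffer (0%) and 1% Triton X-100 (100% lysis). Fluconazole was the reference.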

Row | SMILES | IC50 [1] [µg/mL] | cell viability (MTT) [2] | hemolysis at 1 h, 1000 μg mL^−1 [3] [%]
1 | CCOC(=O)c1nc2ccccc2c(=O)n1Cc1cn(-c2ccccc2)nn1 [Compound 5a, Ethyl 4-oxo-3-((1-phenyl-1H-1,2,3-triazol-4-yl)methyl)-3,4-dihydroquinazoline-2-carboxylate] | 228 ± 3.8 (≈ 607 µM) |  | 
2 | CCOC(=O)c1nc2ccccc2c(=O)n1Cc1cn(-c2ccccc2Cl)nn1 [Compound 5b, Ethyl 3-((1-(2-chlorophenyl)-1H-1,2,3-triazol-4-yl)methyl)-4-oxo-3,4-dihydroquinazoline-2-carboxylate] | 124 ± 18.4 (≈ 304 µM) |  | 
3 | CCOC(=O)c1nc2ccccc2c(=O)n1Cc1cn(-c2ccccc2F)nn1 [Compound 5c, Ethyl 3-((1-(2-fluorophenyl)-1H-1,2,3-triazol-4-yl)methyl)-4-oxo-3,4-dihydroquinazoline-2-carboxylate] | 110 ± 4.8 (≈ 279 µM) |  | 
4 | CCOC(=O)c1nc2ccccc2c(=O)n1Cc1cn(-c2ccccc2C)nn1 [Compound 5d, Ethyl 4-oxo-3-((1-o-tolyl-1H-1,2,3-triazol-4-yl)methyl)-3,4-dihydroquinazoline-2-carboxylate] | 297 ± 5.9 (≈ 763 µM) |  | 
5 | CCOC(=O)c1nc2ccccc2c(=O)n1Cc1cn(-c2ccccc2OC)nn1 [Compound 5e, Ethyl 3-((1-(2-methoxyphenyl)-1H-1,2,3-triazol-4-yl)methyl)-4-oxo-3,4-dihydroquinazoline-2-carboxylate] | 18.6 ± 3.4 (≈ 45.9 µM) | no significant decrease in cell viability | < 20
6 | CCOC(=O)c1nc2ccccc2c(=O)n1Cc1cn(-c2ccccc2[N+](=O)[O-])nn1 [Compound 5f, Ethyl 3-((1-(2-nitrophenyl)-1H-1,2,3-triazol-4-yl)methyl)-4-oxo-3,4-dihydroquinazoline-2-carboxylate] | 269 ± 5.5 (≈ 641 µM) |  | 
7 | CCOC(=O)c1nc2ccccc2c(=O)n1Cc1cn(-c2cccc(F)c2)nn1 [Compound 5h, Ethyl 3-((1-(3-fluorophenyl)-1H-1,2,3-triazol-4-yl)methyl)-4-oxo-3,4-dihydroquinazoline-2-carboxylate] | 510 ± 6.4 (≈ 1300 µM) |  | 
8 | CCOC(=O)c1nc2ccccc2c(=O)n1Cc1cn(-c2cccc(C)c2)nn1 [Compound 5i, Ethyl 4-oxo-3-((1-m-tolyl-1H-1,2,3-triazol-4-yl)methyl)-3,4-dihydroquinazoline-2-carboxylate] | 353 ± 11.1 (≈ 905 µM) |  | 
9 | CCOC(=O)c1nc2ccccc2c(=O)n1Cc1cn(-c2cccc(OC)c2)nn1 [Compound 5j, Ethyl 3-((1-(3-methoxyphenyl)-1H-1,2,3-triazol-4-yl)methyl)-4-oxo-3,4-dihydroquinazoline-2-carboxylate] | 340 ± 7.4 (≈ 840 µM) |  | 
10 | CCOC(=O)c1nc2ccccc2c(=O)n1Cc1cn(-c2cccc([N+](=O)[O-])c2)nn1 [Compound 5k, Ethyl 3-((1-(3-nitrophenyl)-1H-1,2,3-triazol-4-yl)methyl)-4-oxo-3,4-dihydroquinazoline-2-carboxylate] | 143 ± 2.5 (≈ 339 µM) |  | 
11 | CCOC(=O)c1nc2ccccc2c(=O)n1Cc1cn(-c2ccc(Cl)cc2)nn1 [Compound 5l, Ethyl 3-((1-(4-chlorophenyl)-1H-1,2,3-triazol-4-yl)methyl)-4-oxo-3,4-dihydroquinazoline-2-carboxylate] | 216 ± 3.5 (≈ 526 µM) |  | 
12 | CCOC(=O)c1nc2ccccc2c(=O)n1Cc1cn(-c2ccc(F)cc2)nn1 [Compound 5m, Ethyl 3-((1-(4-fluorophenyl)-1H-1,2,3-triazol-4-yl)methyl)-4-oxo-3,4-dihydroquinazoline-2-carboxylate] | 209 ± 6.5 (≈ 532 µM) |  | 
13 | CCOC(=O)c1nc2ccccc2c(=O)n1Cc1cn(-c2ccc(OC)cc2)nn1 [Compound 5o, Ethyl 3-((1-(4-methoxyphenyl)-1H-1,2,3-triazol-4-yl)methyl)-4-oxo-3,4-dihydroquinazoline-2-carboxylate] | 394.3 ± 1.7 (≈ 973 µM) |  | 
14 | CCOC(=O)c1nc2ccccc2c(=O)n1Cc1cn(-c2ccc([N+](=O)[O-])cc2)nn1 [Compound 5p, Ethyl 3-((1-(4-nitrophenyl)-1H-1,2,3-triazol-4-yl)methyl)-4-oxo-3,4-dihydroquinazoline-2-carboxylate] | 151 ± 15.7 (≈ 360 µM) |  | 
15 | CCOC(=O)c1nc2ccccc2c(=O)n1Cc1cn(-c2ccc(C(=O)O)cc2)nn1 [Compound 5q, 4-(4-((2-(ethoxycarbonyl)-4-oxoquinazolin-3(4H)-yl)methyl)-1H-1,2,3-triazol-1-yl)benzoic acid] | 342 ± 5.7 (≈ 816 µM) |  | 
16 | OC(Cn1cncn1)(Cn1cncn1)c1ccc(F)cc1F [FLC, fluconazole, reference compound] | 15.6 ± 2.2 (≈ 50.9 µM) |  | 78.1

Now from value to compound, other results behind:

Row | IC50 [1] [µg/mL] | SMILES | cell viability (MTT) [2] | hemolysis at 1 h, 1000 μg mL^−1 [3] [%]
17 | 119 ± 7.6 (≈ 342 µM) | O=C(O)c1nc2ccccc2c(=O)n1Cc1cn(-c2ccccc2)nn1 [Compound 6a, 4-Oxo-3-((1-phenyl-1H-1,2,3-triazol-4-yl)methyl)-3,4-dihydroquinazoline-2-carboxylic acid] |  | 
18 | 169 ± 3.4 (≈ 442 µM) | O=C(O)c1nc2ccccc2c(=O)n1Cc1cn(-c2ccccc2Cl)nn1 [Compound 6b, 3-((1-(2-Chlorophenyl)-1H-1,2,3-triazol-4-yl)methyl)-4-oxo-3,4-dihydroquinazoline-2-carboxylic acid] |  | 
19 | 101 ± 3.7 (≈ 276 µM) | O=C(O)c1nc2ccccc2c(=O)n1Cc1cn(-c2ccccc2F)nn1 [Compound 6c, 3-((1-(2-Fluorophenyl)-1H-1,2,3-triazol-4-yl)methyl)-4-oxo-3,4-dihydroquinazoline-2-carboxylic acid] | no significant decrease in cell viability | < 20
20 | 131 ± 4.3 (≈ 363 µM) | Cc1ccccc1-n1cc(Cn2c(C(=O)O)nc3ccccc3c2=O)nn1 [Compound 6d, 4-Oxo-3-((1-o-tolyl-1H-1,2,3-triazol-4-yl)methyl)-3,4-dihydroquinazoline-2-carboxylic acid] |  | 
21 | 48.2 ± 3.2 (≈ 128 µM) | COc1ccccc1-n1cc(Cn2c(C(=O)O)nc3ccccc3c2=O)nn1 [Compound 6e, 3-((1-(2-Methoxyphenyl)-1H-1,2,3-triazol-4-yl)methyl)-4-oxo-3,4-dihydroquinazoline-2-carboxylic acid] | no significant decrease in cell viability | < 20
22 | 701 ± 23.6 (≈ 1790 µM) | O=C(O)c1nc2ccccc2c(=O)n1Cc1cn(-c2ccccc2[N+](=O)[O-])nn1 [Compound 6f, 3-((1-(2-Nitrophenyl)-1H-1,2,3-triazol-4-yl)methyl)-4-oxo-3,4-dihydroquinazoline-2-carboxylic acid] |  | 
23 | 100 ± 4 (≈ 263 µM) | O=C(O)c1nc2ccccc2c(=O)n1Cc1cn(-c2cccc(Cl)c2)nn1 [Compound 6g, 3-((1-(3-Chlorophenyl)-1H-1,2,3-triazol-4-yl)methyl)-4-oxo-3,4-dihydroquinazoline-2-carboxylic acid] |  | 
24 | 135 ± 2.4 (≈ 369 µM) | O=C(O)c1nc2ccccc2c(=O)n1Cc1cn(-c2cccc(F)c2)nn1 [Compound 6h, 3-((1-(3-Fluorophenyl)-1H-1,2,3-triazol-4-yl)methyl)-4-oxo-3,4-dihydroquinazoline-2-carboxylic acid] |  | 
25 | 133 ± 4.2 (≈ 369 µM) | Cc1cccc(-n2cc(Cn3c(C(=O)O)nc4ccccc4c3=O)nn2)c1 [Compound 6i, 4-Oxo-3-((1-m-tolyl-1H-1,2,3-triazol-4-yl)methyl)-3,4-dihydroquinazoline-2-carboxylic acid] |  | 
26 | 214 ± 11 (≈ 568 µM) | COc1cccc(-n2cc(Cn3c(C(=O)O)nc4ccccc4c3=O)nn2)c1 [Compound 6j, 3-((1-(3-Methoxyphenyl)-1H-1,2,3-triazol-4-yl)methyl)-4-oxo-3,4-dihydroquinazoline-2-carboxylic acid] |  | 
27 | 701 ± 23.6 (≈ 1790 µM) | O=C(O)c1nc2ccccc2c(=O)n1Cc1cn(-c2cccc([N+](=O)[O-])c2)nn1 [Compound 6k, 3-((1-(3-Nitrophenyl)-1H-1,2,3-triazol-4-yl)methyl)-4-oxo-3,4-dihydroquinazoline-2-carboxylic acid] |  | 
28 | 221 ± 11.2 (≈ 579 µM) | O=C(O)c1nc2ccccc2c(=O)n1Cc1cn(-c2ccc(Cl)cc2)nn1 [Compound 6l, 3-((1-(4-Chlorophenyl)-1H-1,2,3-triazol-4-yl)methyl)-4-oxo-3,4-dihydroquinazoline-2-carboxylic acid] |  | 
29 | 172 ± 5.3 (≈ 471 µM) | O=C(O)c1nc2ccccc2c(=O)n1Cc1cn(-c2ccc(F)cc2)nn1 [Compound 6m, 3-((1-(4-Fluorophenyl)-1H-1,2,3-triazol-4-yl)methyl)-4-oxo-3,4-dihydroquinazoline-2-carboxylic acid] |  | 
30 | 125 ± 5.9 (≈ 331 µM) | COc1ccc(-n2cc(Cn3c(C(=O)O)nc4ccccc4c3=O)nn2)cc1 [Compound 6o, 3-((1-(4-Methoxyphenyl)-1H-1,2,3-triazol-4-yl)methyl)-4-oxo-3,4-dihydroquinazoline-2-carboxylic acid] |  | 
31 | 789 ± 16.4 (≈ 2010 µM) | O=C(O)c1nc2ccccc2c(=O)n1Cc1cn(-c2ccc([N+](=O)[O-])cc2)nn1 [Compound 6p, 3-((1-(4-Nitrophenyl)-1H-1,2,3-triazol-4-yl)methyl)-4-oxo-3,4-dihydroquinazoline-2-carboxylic acid] |  | 
32 | 916 ± 15.5 (≈ 2340 µM) | O=C(O)c1ccc(-n2cc(Cn3c(C(=O)O)nc4ccccc4c3=O)nn2)cc1 [Compound 6q, 3-((1-(4-Carboxyphenyl)-1H-1,2,3-triazol-4-yl)methyl)-4-oxo-3,4-dihydroquinazoline-2-carboxylic acid] |  | 
